Results on five molecules are retold here after PubChem BioAssay AID651654 (Broad Institute, 2012).

SMILES strings stand for the structures. “And” between values parts separate entries of the source, which are not always exact repeats. Equal entries are not always repeated. About 740 (0.21%) of roughly 360,000 compounds were called active.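 How the source made its calls: active means mean lysis activity across replicates of at least 80%, whatever share of replicates individually reach that level; inactive means mean lysis activity below 80%.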 The sample as a whole holds a higher share of actives than the screen did. A structure can be active in one record and inactive in another.

The assay is described as follows: Cryptococcus neoformans cell lysis inducers, primary screen, AK release luminescence, single concentration (AID 651654). Particulars: C. neoformans lysis, adenylate kinase release luminescence, 4 h; at 15 µM; stronger effect = higher value. The method, boiled down:
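Material – Cryptococcus neoformans yeast cells · Quantity – 5 × 10^6 yeast cells/mL · Buffer or medium – YPD medium · Compound – single dose · Timing – 4 h static compound exposure, 37 °C, read 1 h post-reagent · Signal – adenylate kinase release luminescence · Read-out basis – lysis from increased AK signal · Benchmarks – Clomiphene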
As to `C[C@H]1CN([C@@H](C)CO)C(=O)CCCn2nncc2CO[C@H]1CN(C)C(=O)Oc1cccc2ccccc12`, the lysis activity is 5.65% (inactive) and 82.4% (active) and -0.095% (inactive).
To `C[C@H](CO)N1C[C@H](C)[C@H](CN(C)C(=O)Oc2ccc3ccccc3c2)OCc2cnnn2CCCC1=O` belongs -8.92% (inactive); to `C[C@H]1CN([C@@H](C)CO)C(=O)CCCn2nncc2CO[C@H]1CN(C)C(=O)Oc1ccccc1`, -2.79% (inactive) and -0.658% (inactive) and 0.85% (inactive); to `COc1cccc(C(c2nnnn2-c2ccc3c(c2)OCCO3)N2CCC3(CC2)C(=O)NCN3c2ccccc2)c1OC` (stereo not given), -24.5% (inactive).
To `O=C(Cc1ccccc1)N1CCCCN2[C@H](C1)[C@H](c1ccc(C#CC3(O)CCCC3)cc1)[C@@H]2CO` belongs -1.31% (inactive).
